Measured values collected from several papers.
Protocols differ between the studies behind these lines.
Target: Serine/threonine-protein kinase mTOR (MTOR, Homo sapiens, UniProt P42345)

`C[C@@H]1CCN(c2nccc(-c3cnn4ncccc34)n2)C1` gave a remaining binding of 97% (binding; 1 µM).
The remaining binding of `O=C(c1ccc(Nc2ncc(Cl)c(-c3ccc(Cl)s3)n2)cc1)N1CCC(N2CCCC2)CC1` is reported as 86% (binding, competition with immobilised ligand; 1 µM).
The remaining binding of `Nc1ncc2c(n1)-c1c([nH]c3ccc(C#CC4CC4)cc13)CCCC2` is reported as 100% (binding, competition with immobilised ligand; 1 µM).
The remaining binding of `c1cncc(-c2cccc(Nc3nccc(NC4CCCCC4)n3)c2)c1` is reported as 94% (binding, competition with immobilised ligand; 10 µM).
The remaining binding of `COc1ccnn2ncc(-c3ccnc(N(C)C)n3)c12` is reported as 95% (binding; 1 µM).
The remaining binding of `CN(C)C(=O)Cn1cc(-c2nc(C3(c4ccc(-c5cnc(N)nc5)cc4)CC3)no2)cn1` is reported as 91% (cell-free assay, competition with immobilised ligand; 1 µM).
For `CN(C)c1nccc(-c2cnn3ncccc23)n1`, the remaining binding was 100% (binding; 1 µM).
For `CN(C)c1ncnc(-c2ccc3nc(Nc4cc(CN5CCN(C(=O)CC(F)(F)F)CC5)ccn4)[nH]c3c2)c1Cl`, the remaining binding was 100% (cell-free assay, competition with immobilised ligand; 1 µM).
For `COc1cnc(Nc2cccc(S(N)(=O)=O)c2)nc1N1CCN(c2ccccc2)CC1`, the remaining binding was 93% (binding, competition with immobilised ligand; 1 µM).
For `c1ccc(N2CCN(Cc3nc4ccccc4[nH]3)CC2)nc1`, the remaining binding was 100% (cell-free assay, competition with immobilised ligand; 1 µM).
The remaining binding of `O=C(NCCCN1CCOCC1)c1ccc(Nc2ncc(Cl)c(-c3ccc(Cl)s3)n2)cc1` is reported as 94% (binding, competition with immobilised ligand; 1 µM).
`CCC(=O)N[C@H]1CC[C@@H](C(=O)N(C)c2ccc(-c3nc4ccccc4o3)cc2)C1` has a remaining binding of 92% (cell-free assay, competition with immobilised ligand; 1 µM).
The remaining binding of `O=C(NCC1CCOCC1)c1n[nH]cc1NC(=O)c1c(F)cccc1F` is reported as 100% (binding, competition with immobilised ligand; 1 µM).
`COc1cc(-c2cn(C3CCc4ccccc4N(CC(F)(F)F)C3=O)nn2)ccc1-n1ccc(C)n1` (centres unmarked) has a remaining binding of 100% (cell-free assay, competition with immobilised ligand; 1 µM).
`Cc1cnn2ncc(-c3ccnc(N(C)C)n3)c2c1` has a remaining binding of 100% (binding; 1 µM).
For `O=C(NCc1ncc(C(F)(F)F)cc1Cl)c1ccc2c(c1)C1(CCS(=O)(=O)CC1)[C@@H](C1CC1)N2S(=O)(=O)c1ccc(F)cc1`, the remaining binding was 92% (cell-free assay, competition with immobilised ligand; 1 µM).
The remaining binding of `CN(CCCC(F)(F)F)c1nccc(-c2cnn3ncccc23)n1` is reported as 95% (binding; 1 µM).
The remaining binding of `COc1cnc(Nc2cccc(S(N)(=O)=O)c2)nc1N1CCN(c2ccccc2)C(=O)C1` is reported as 87% (binding, competition with immobilised ligand; 1 µM).
`Cc1cnc(Nc2ccc(C(=O)N3CCC(N4CCCC4)CC3)cc2)nc1-c1cc2ccccc2s1` gave a remaining binding of 85% (binding, competition with immobilised ligand; 1 µM).
`c1cnn2ncc(-c3ccnc(N4CCC45COC5)n3)c2c1` gave a remaining binding of 96% (binding; 1 µM).
